Experimental findings from PubChem BioAssay AID623922 (The Scripps Research Institute Molecular Screening Center, 2012) are described below.

Molecules are shown by their SMILES. Calls of active or inactive are those of the source.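 The calls were made as follows: active = residual nuclease activity at or below 52% of the solvent-only control; inactive = the rest.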

The target in the test is RecBCD enzyme subunit RecC (Escherichia coli (strain K12)) + RecBCD enzyme subunit RecB (Escherichia coli (strain K12)) (UniProt P07648+P08394). As to the kind of experiment: purified RecBCD nuclease inhibitors, late-stage follow-up, counter-screen for AddAB inhibitor project, biochemical, radioactivity readout, 50 µM single dose (AID 623922). To be noted: [3H] dsDNA nuclease, TCA-soluble radioactivity, at 50 µM, hits give low values. A digest of the protocol: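 Assay system: purified E. coli RecBCD; Quantity: RecBCD enzyme at 4.5 nM; Medium: pH 8.5, 10 mM MgCl2, 25 µM ATP; Incubation: enzyme-compound mixing on ice, then 20 min nuclease reaction at 37 °C; Detection: acid-soluble radioactivity counts; Read-out basis: percent nuclease activity versus DMSO control, no-enzyme background subtracted.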
Chain of RecBCD enzyme subunit RecC (Escherichia coli (strain K12)) + RecBCD enzyme subunit RecB (Escherichia coli (strain K12)) (P07648 whole entry, looked up): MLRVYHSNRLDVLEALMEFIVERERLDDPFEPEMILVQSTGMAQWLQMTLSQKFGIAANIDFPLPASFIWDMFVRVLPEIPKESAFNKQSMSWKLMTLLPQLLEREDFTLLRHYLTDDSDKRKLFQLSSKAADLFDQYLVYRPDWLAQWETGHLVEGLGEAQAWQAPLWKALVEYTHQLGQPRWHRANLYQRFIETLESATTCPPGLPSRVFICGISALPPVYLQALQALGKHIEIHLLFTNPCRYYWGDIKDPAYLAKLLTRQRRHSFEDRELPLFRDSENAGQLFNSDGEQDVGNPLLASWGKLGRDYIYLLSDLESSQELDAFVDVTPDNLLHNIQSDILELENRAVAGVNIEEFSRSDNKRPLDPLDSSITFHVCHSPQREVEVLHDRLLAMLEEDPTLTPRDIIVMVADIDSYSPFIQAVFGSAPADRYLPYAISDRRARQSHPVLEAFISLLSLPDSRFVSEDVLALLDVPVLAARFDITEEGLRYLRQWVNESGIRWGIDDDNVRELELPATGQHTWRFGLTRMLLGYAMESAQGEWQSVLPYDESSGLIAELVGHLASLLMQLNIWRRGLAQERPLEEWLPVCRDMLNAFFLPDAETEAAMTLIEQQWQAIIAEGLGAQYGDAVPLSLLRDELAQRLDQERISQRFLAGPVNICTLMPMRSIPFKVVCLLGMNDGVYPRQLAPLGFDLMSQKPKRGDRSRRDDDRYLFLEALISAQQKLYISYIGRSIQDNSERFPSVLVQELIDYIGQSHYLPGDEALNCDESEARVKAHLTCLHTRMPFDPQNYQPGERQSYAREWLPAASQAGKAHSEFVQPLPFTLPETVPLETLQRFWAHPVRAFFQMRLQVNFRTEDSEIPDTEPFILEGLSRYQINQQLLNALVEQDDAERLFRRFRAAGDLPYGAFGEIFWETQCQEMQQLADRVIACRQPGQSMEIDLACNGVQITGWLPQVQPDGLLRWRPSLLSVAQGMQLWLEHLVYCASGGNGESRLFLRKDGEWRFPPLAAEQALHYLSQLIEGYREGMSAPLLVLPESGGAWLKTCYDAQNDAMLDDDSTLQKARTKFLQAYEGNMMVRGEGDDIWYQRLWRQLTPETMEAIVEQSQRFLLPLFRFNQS
Chain of RecBCD enzyme subunit RecC (Escherichia coli (strain K12)) + RecBCD enzyme subunit RecB (Escherichia coli (strain K12)) (P08394 whole entry, looked up): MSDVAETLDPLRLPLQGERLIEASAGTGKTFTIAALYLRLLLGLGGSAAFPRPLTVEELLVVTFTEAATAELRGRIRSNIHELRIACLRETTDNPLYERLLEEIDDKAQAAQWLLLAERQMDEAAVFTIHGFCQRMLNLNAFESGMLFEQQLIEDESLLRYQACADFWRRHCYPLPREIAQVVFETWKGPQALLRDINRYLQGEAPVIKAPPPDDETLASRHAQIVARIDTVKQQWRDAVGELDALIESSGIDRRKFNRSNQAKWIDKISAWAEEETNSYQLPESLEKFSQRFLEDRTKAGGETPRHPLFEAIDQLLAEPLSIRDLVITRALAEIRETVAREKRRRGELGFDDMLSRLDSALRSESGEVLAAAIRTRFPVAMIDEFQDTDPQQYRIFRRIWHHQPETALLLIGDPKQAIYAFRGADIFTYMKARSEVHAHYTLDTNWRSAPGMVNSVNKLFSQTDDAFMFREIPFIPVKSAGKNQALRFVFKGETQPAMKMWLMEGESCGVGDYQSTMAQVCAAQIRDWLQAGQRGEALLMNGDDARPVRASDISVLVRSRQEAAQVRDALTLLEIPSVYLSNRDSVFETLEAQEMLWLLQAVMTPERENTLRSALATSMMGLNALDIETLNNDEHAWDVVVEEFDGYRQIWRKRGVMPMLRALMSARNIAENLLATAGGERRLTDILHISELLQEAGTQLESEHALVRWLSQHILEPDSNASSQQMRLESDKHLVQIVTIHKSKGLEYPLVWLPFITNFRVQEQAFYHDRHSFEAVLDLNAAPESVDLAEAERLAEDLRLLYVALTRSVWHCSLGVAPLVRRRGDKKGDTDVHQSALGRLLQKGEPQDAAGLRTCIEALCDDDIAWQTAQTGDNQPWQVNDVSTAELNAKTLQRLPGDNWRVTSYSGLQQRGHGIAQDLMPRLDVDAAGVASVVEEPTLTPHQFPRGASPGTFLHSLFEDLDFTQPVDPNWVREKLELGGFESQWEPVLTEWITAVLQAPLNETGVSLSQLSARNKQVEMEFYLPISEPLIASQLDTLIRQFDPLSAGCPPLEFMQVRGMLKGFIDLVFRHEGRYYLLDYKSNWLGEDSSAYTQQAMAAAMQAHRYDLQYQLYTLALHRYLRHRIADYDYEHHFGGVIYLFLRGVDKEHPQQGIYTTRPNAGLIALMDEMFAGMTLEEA
In the case of `CCn1cc(C(=O)O)c(=O)c2cnc(N3CCN(C(=S)NCc4ccccc4)CC3)nc21`, the residual nuclease activity is 45%. Turning to `CCn1cc(C(=O)O)c(=O)c2cnc(N3CCN(C(=S)Nc4ccccc4)CC3)nc21`, the residual nuclease activity was 68% (inactive). As for `CCn1cc(C(=O)O)c(=O)c2cnc(N3CCN(C(=S)NC(C)c4ccccc4)CC3)nc21` (configuration not stated), the figure is 27%; as for `CCn1cc(C(=O)O)c(=O)c2cnc(N3CCNCC3)nc21`, 93% (inactive); as for `CCn1cc(C(=O)O)c(=O)c2cnc(N3CCN(C(=O)Nc4ccccc4)CC3)nc21`, 91% (inactive). Then `CCn1cc(C(=O)O)c(=O)c2cnc(N3CCN(C(=S)NC(=O)c4cccc(C)c4)CC3)nc21`, with 47%; and `CCn1cc(C(=O)O)c(=O)c2cnc(N3CCN(C(=S)Nc4ccc(F)cc4)CC3)nc21`, with 51%. Then `CCn1cc(C(=O)O)c(=O)c2cnc(N3CCN(C(=S)Nc4ccc5c(c4)OCO5)CC3)nc21`, with 46%. On to `CCn1cc(C(=O)O)c(=O)c2cnc(N3CCN(C(=S)Nc4ccccc4C(F)(F)F)CC3)nc21`, for which the residual nuclease activity was 43%. `CCn1cc(C(=O)O)c(=O)c2cnc(N3CCN(C(=S)Nc4ccc(Cl)cc4)CC3)nc21`: the residual nuclease activity is 50%.

Turning to `CCn1cc(C(=O)O)c(=O)c2cnc(N3CCN(C(=S)Nc4cccc(C(F)(F)F)c4)CC3)nc21`, the residual nuclease activity was 8%. As to `CCn1cc(C(=O)O)c(=O)c2cnc(N3CCN(C(=S)NC4CC5CCC4C5)CC3)nc21` (configuration not stated), the residual nuclease activity was 75% (inactive).
